Assay results published in ChEMBL document CHEMBL4680184, “Simple amphiphilic α-hydrazido acids: Rational design, synthesis, and in vitro bioactivity profile of a novel class of potential antimicrobial compounds” (Eur J Med Chem, 2020).
In brackets after ≈: the same amount, converted by molar mass. Activity calls are given as the source filed them. The rule behind the calls is not given here.

Legend:
[1] = tested on: Staphylococcus aureus; assay: Antibacterial activity against Staphylococcus aureus ATCC 29213 assessed as inhibition of visible growth after 24 hrs by broth microdilution method; format: functional
In short: (§1)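 Compounds dissolved in sterile water at the highest achievable concentration, then serially diluted in Mueller-Hinton II broth per CLSI broth microdilution. Strains grown 6 h in BHI, diluted in MHII to 1 × 10^6 cfu/mL final. Aerobic incubation 37 °C, 24 h; tetracycline internal control; bacteria-only growth controls. MIC = lowest concentration with no visible growth; triplicate.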

[2] = Therapeutic index, ratio of HC50 for human erythrocytes to MIC for linezolid-methicillin-resistant Staphylococcus aureus AOUC 0915; format: toxicity
In short: (§2)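 TI = HC50/MIC. HC50: washed heparinized human erythrocytes (~20 vol % in PBS pH 7.4) mixed 1:1 with 1:2 serial compound dilutions in PBS, 1 h at 37 °C; supernatant A350 read; PBS and 0.2 vol % Triton X-100 as 0 and 100% lysis; HC50 by Hill logistic regression, mean of three replicates.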

[3] = tested on: Staphylococcus aureus; assay: Antibacterial activity against Staphylococcus aureus ATCC 29213 after preincubated with plasma for 6 hrs by broth microdilution method; format: functional, organism-based
[4] = tested on: Escherichia coli; assay: Antibacterial activity against gentamicin-colistin-resistant Escherichia coli 288328 assessed as inhibition of visible growth after 24 hrs by broth microdilution method; format: functional
In short: (§3)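 Broth microdilution per CLSI: strains grown 6 h in BHI broth, diluted in Mueller-Hinton II broth to 1 × 10^6 cfu/mL, mixed 1:1 with serial dilutions of compound in MHII (compounds dissolved in sterile water); aerobic incubation 37 °C, 24 h. MIC = lowest concentration with no visible growth. Tetracycline internal control; triplicate.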

[5] = tested on: Enterococcus faecium; assay: Antibacterial activity against Enterococcus faecium 135562 (35C) assessed as inhibition of visible growth after 24 hrs by broth microdilution method; format: functional; in short: as §1
[6] = Therapeutic index, ratio of HC50 for human erythrocytes to MIC for Staphylococcus aureus ATCC 29213; format: toxicity; conditions: read-out: TI
[7] = tested on: Pseudomonas aeruginosa; assay: Antibacterial activity against Pseudomonas aeruginosa ATCC 27853 assessed as inhibition of visible growth after 24 hrs by broth microdilution method; format: functional; in short: as §1
[8] = Therapeutic index, ratio of HC50 for human erythrocytes to MIC for gentamycin-colistin-resistant Escherichia coli 288328; format: toxicity; in short: as §2
[9] = tested on: Escherichia coli; assay: Antibacterial activity against Escherichia coli ATCC 25922 assessed as inhibition of visible growth after 24 hrs by broth microdilution method; format: functional; in short: as §1
[10] = Hemolytic activity against human erythrocytes measured after 1 hr by microplate reader based spectrophotometric analysis; format: ADME, cell-based, Erythrocyte
In short: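 Heparinized fresh human blood washed three times in PBS pH 7.4 (1000 g, 10 min), resuspended ~20 vol %. Equal volume with 1:2 serial dilutions of compound in PBS, 1 h at 37 °C; PBS and 0.2 vol % Triton X-100 controls. Supernatant diluted 1:60, A350 read. HC50 from three- or four-parameter Hill fit; mean of three replicates.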

[11] = Retention time of the compound by RP-HPLC analysis; format: physicochemical
In short: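 RP-HPLC on C18 column (5 µm, 200 × 4.6 mm), 0.5 mL/min; hydrochlorides at 0.5–1 mg/mL in water:2-propanol 70:30, gradient to 10:90 over 40 min, then 20 min at 10:90. Adjusted retention time = instrumental retention time minus hold-up time.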

[12] = Therapeutic index, ratio of HC50 for human erythrocytes to MIC for Escherichia coli ATCC 25922; format: toxicity; conditions: read-out: TI
[13] = tested on: Staphylococcus aureus; assay: Antibacterial activity against linezolid-methicillin-resistant Staphylococcus aureus AOUC 0915 assessed as inhibition of visible growth after 24 hrs by broth microdilution method; format: functional; in short: as §3
[14] = tested on: Enterococcus faecalis; assay: Antibacterial activity against Enterococcus faecalis ATCC 29212 assessed as inhibition of visible growth after 24 hrs by broth microdilution method; format: functional; in short: as §1
[15] = Chemical stability of the compound in hydrochloride water at 1 ug/ml assessed as compound degradation after 8 weeks; format: physicochemical; conditions: buffer, 1344 h, at 1 µg/mL
[16] = Chemical stability of the compound in pH 1.5 hydrochloride solution at 1 ug/ml assessed as compound degradation after 8 weeks; format: physicochemical; conditions: buffer, pH 1.5, 1344 h, at 1 µg/mL
[17] = Chemical stability of the compound in pH 7.4 phosphate buffered saline at 1 ug/ml assessed as compound degradation after 8 weeks; format: physicochemical; conditions: buffer, pH 7.4, 1344 h, at 1 µg/mL
[18] = tested on: Escherichia coli; assay: Antibacterial activity against Escherichia coli ATCC 25922 by broth microdilution method
[19] = tested on: Staphylococcus aureus; assay: Antibacterial activity against Staphylococcus aureus ATCC 29213 by broth microdilution method; format: functional; in short: as §1
[20] = tested on: Enterococcus faecium; assay: Antibacterial activity against Enterococcus faecium ATCC 135562 by broth microdilution method; format: functional; in short: as §1
[21] = tested on: Pseudomonas aeruginosa; assay: microbe, parasite or virus in culture; conditions: ATCC 27853
[22] = tested on: Escherichia coli; assay: Antibacterial activity against Escherichia coli ATCC 25922; format: functional; in short: as §3
[23] = tested on: Enterococcus faecalis; assay: Antibacterial activity against Enterococcus faecalis ATCC 29212; format: functional; in short: as §1
[24] = tested on: Staphylococcus aureus; assay: Antibacterial activity against Staphylococcus aureus ATCC 29213; format: functional; in short: as §3
[25] = tested on: Cell membrane; assay: Induction of inner membrane permeabilization in gentamycin-colistin resistant Escherichia coli 288328 assessed as increase in fluorescence intensity at 8 ug/ml measured every 1 sec for 10 mins by PI-probe based assay; format: subcellular; conditions: dose 8.0 µg/ml, in the assay text read “every 0.1 sec” for “every 1 sec”
In short: (§4)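 Same washed midlog E. coli suspension (PBS pH 7.2, 10^8 cells/mL, 25 °C after 15 min equilibration). Propidium iodide 15 µM working with compound at 8 µg/mL working. Fluorescence ex 535/em 617 nm every 0.1 s over 10 min; rate constant from exponential rise-to-maximum fit; controls without cells or compound.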

[26] = tested on: Cell membrane; assay: Induction of inner membrane permeabilization in gentamycin-colistin resistant Escherichia coli 288328 assessed as rate constant by measuring PI uptake at 8 ug/ml […]; conditions: dose 8.0 µg/ml
[27] = tested on: Cell membrane; assay: Induction of outer membrane permeabilization in gentamycin-colistin resistant Escherichia coli 288328 assessed as rate constant by measuring NPN uptake at 8 ug/ml […]; conditions: dose 8.0 µg/ml
[28] = tested on: Cell membrane; assay: Induction of outer membrane permeabilization in Escherichia coli ATCC 25922 assessed as rate constant by measuring NPN uptake at 8 ug/ml measured every 1 sec for 10 mins; format: subcellular; conditions: dose 8.0 µg/ml, in the assay text read “every 0.1 sec” for “every 1 sec”
In short: (§5)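 Midlog E. coli (6 h growth, 10^8 cells/mL) washed, resuspended in PBS pH 7.2, held at 4 °C, used within 3 h; equilibrated 15 min at 25 °C. NPN 1 µM working plus compound 8 µg/mL working. Fluorescence ex 350/em 420 nm, read every 0.1 s for 10 min; rate constant from exponential rise-to-maximum fit; probe-only, buffer controls.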

[29] = tested on: Cell membrane; assay: Induction of outer membrane permeabilization in Escherichia coli ATCC 25922 assessed as increase in fluorescence intensity at 8 ug/ml measured every 1 sec for 10 mins by NPN-probe based assay; format: subcellular; conditions: dose 8.0 µg/ml, in the assay text read “every 0.1 sec” for “every 1 sec”; in short: as §5
[30] = tested on: Cell membrane; assay: Induction of inner membrane permeabilization in Escherichia coli ATCC 25922 assessed as rate constant by measuring PI uptake at 8 ug/ml […]; conditions: dose 8.0 µg/ml
[31] = tested on: Cell membrane; assay: Induction of outer membrane permeabilization in gentamycin-colistin resistant Escherichia coli 288328 assessed as increase in fluorescence intensity at 8 ug/ml measured every 1 sec for 10 mins by NPN-probe based assay; format: subcellular; conditions: dose 8.0 µg/ml, in the assay text read “every 0.1 sec” for “every 1 sec”; in short: as §5
[32] = tested on: Cell membrane; assay: Induction of inner membrane permeabilization in Escherichia coli ATCC 25922 assessed as increase in fluorescence intensity at 8 ug/ml measured every 1 sec for 10 mins by PI-probe based assay; format: subcellular; conditions: dose 8.0 µg/ml, in the assay text read “every 0.1 sec” for “every 1 sec”; in short: as §4

Row | Compound | MIC [1] [µg/mL] | selectivity ratio [2] | Activity [3] | MIC [4] [µg/mL] | MIC [5] [µg/mL] | selectivity ratio [6] | MIC [7] [µg/mL] | selectivity ratio [8] | MIC [9] [µg/mL] | HC50 at 1 h [10] [µg/mL] | Retention_time [11] [min] | selectivity ratio [12] | MIC [13] [µg/mL] | MIC [14] [µg/mL] | further results
1 | CCCCCCCCCCCCNC(=O)CN(NC(=O)c1ccccc1)C(=O)CN.Cl | 4 | 49 | Active | 4 | 4 | 49 | 64 | 49 | 4 | 195 | 19.7 | 49 | 4 | 4 | 
2 | CCCCCCCCNC(=O)CN(NC(=O)CCCCCCC)C(=O)CN.Cl | 16 |  | Active |  | 16 | 8.2 | 32 |  | 16 | 131 | 17.8 | 8.2 |  | 32 | Stabilty [15]: Stable; Stabilty [16]: Stable; Stabilty [17]: Stable
3 | H-GIGKFLKKAKKFGKAFVKILKK-NH2 [PEXIGANAN] |  |  |  |  |  |  |  |  |  |  |  |  |  |  | MIC [18]: 16 µg/mL; MIC [19]: 8 µg/mL; MIC [20]: 64 µg/mL
4 | CN(C)[C@@H]1C(O)=C(C(N)=O)C(=O)[C@@]2(O)C(O)=C3C(=O)c4c(O)cccc4[C@@](C)(O)[C@H]3C[C@@H]12 [TETRACYCLINE] |  |  |  |  |  |  |  |  |  |  |  |  |  |  | MIC [21]: 8 µg/mL (≈ 18 µM); MIC [22]: 0.5 µg/mL (≈ 1.13 µM); MIC [23]: 8 µg/mL (≈ 18 µM); MIC [24]: 0.12 µg/mL (≈ 0.27 µM)
5 | CCCCCCCCCCCCNC(=O)CN(NC(=O)C(C)(C)C)C(=O)CN.Cl | 4 | 99 | Active | 8 | 8 | 99 | 16 | 49 | 8 | 394 | 19.8 | 49 | 4 | 8 | Activity [25]: Active; Activity [26]: 0.24 min⁻¹; Activity [27]: 0.31 min⁻¹; Activity [28]: 0.25 min⁻¹; Activity [29]: Active; Activity [30]: 0.22 min⁻¹; Activity [31]: Active; Activity [32]: Active
